Published values from different studies.
Lines come from different studies, so protocols differ. In brackets after ≈: the same amount, converted by molar mass.
Organism: Escherichia coli

Compound | assay | test system | conditions | endpoint | value
COc1c(C)c(OS(=O)(=O)c2ccc3ccccc3c2)c(C)c(OS(=O)(=O)c2ccc3ccccc3c2)c1C(=O)/C=C/c1ccccc1 | microbial killing, broth dilution | ATCC25922 | – | MBC | > 5000 µg/mL
C=CCCCCCCCCCCCC(O)CC(O)CO (stereo not drawn) | microbial growth, broth dilution | ATCC35218 | – | IC50 | > 200 µg/mL
CCCCCC(=O)Oc1c(C)c(O)c(C(=O)/C=C/c2ccccc2)c(OC)c1C | microbial killing, broth dilution | ATCC25922 | – | MBC | > 5000 µg/mL
O=c1cccccc1SSc1cccccc1=O | microbial growth, broth dilution | ATCC35218 | – | MIC80 | 19.8 µM (≈ 5.43 µg/mL)
COc1ccc(-n2cc(COc3cc(C(C)C)ccc3C)nn2)cc1 | microbial growth, broth dilution | ATCC25922 | – | IC50 | 320 µg/mL (≈ 949 µM)
Cc1ccc2nc(-c3ccc(F)cc3)[nH]c2c1 | microbial growth, broth dilution | ATCC25922 | – | MIC | 64 µg/mL (≈ 283 µM)
O=C1C=C(OCc2cn(-c3ccc([N+](=O)[O-])cc3)nn2)C(=O)c2ccccc21 | microbial growth, broth dilution | ATCC25922 | – | IC50 | 396 µg/mL (≈ 1050 µM)
CC(C)Oc1c(NC(=O)c2ccc(NC(=O)[C@H](CC(N)=O)NC(=O)c3ccc(NC(=O)c4ccc(C#N)cc4)cc3)cc2)ccc(C(=O)Nc2ccncc2)c1O | microbial growth | DSM1116 | – | MIC | > 64 µg/mL
O=C(O)c1ccc(-n2cc(COC3=CC(=O)c4ccccc4C3=O)nn2)cc1 | microbial growth, broth dilution | ATCC25922 | – | IC50 | 22.6 µg/mL (≈ 60.1 µM)
Oc1cccc(-c2nc3ccccc3[nH]2)c1 | microbial growth, broth dilution | ATCC25922 | – | MIC | 64 µg/mL (≈ 304 µM)
CCCCCCCC(=O)Oc1c(C)c(O)c(C(=O)/C=C/c2ccccc2)c(OC)c1C | microbial killing, broth dilution | ATCC25922 | – | MBC | > 5000 µg/mL
CC1(C)SC2C(NC(=O)C(NC(=O)C3=C(O)C4CCCN4C3=O)c3ccccc3)C(=O)N2C1C(=O)O (stereo not drawn) | microbial growth, well diffusion | BW25113 | 200 µM | inhibition zone | 11 mm
N=C(N)c1ccc(OCc2ccccc2COc2ccc(C(=N)N)cc2)cc1 | microbial growth, broth dilution | ATCC25922 | – | MIC | > 200 µg/mL
COc1ccc(-n2cc(COC3=CC(=O)c4ccccc4C3=O)nn2)cc1 | microbial growth, broth dilution | ATCC25922 | – | IC50 | 314 µg/mL (≈ 869 µM)
CC(C)Oc1c(NC(=O)c2ccc(NC(=O)[C@H](CC(N)=O)NC(=O)c3ccc(-c4nn[nH]c4-c4ccc(C#N)cc4)cc3)cc2)ccc(C(=O)Nc2ccc(C(=O)O)cc2)c1O | microbial growth | DSM1116 | – | MIC | > 64 µg/mL
Cc1cc(N)c2ccccc2[n+]1CCCCCCCCCC[n+]1c(C)cc(N)c2ccccc21 | microbial growth, disc diffusion | – | 50 µg/disc | inhibition zone | 0 mm
CC1(C)SC2C(NC(=O)C(NC(=O)C3=C(O)C4(CC4)NC3=O)c3ccccc3)C(=O)N2C1C(=O)O (stereo not drawn) | microbial growth, well diffusion | BW25113 | 200 µM | inhibition zone | 10 mm
O=C(N/N=C/c1ccc([N+](=O)[O-])o1)c1ccc(O)cc1 | microbial growth | ATCC 8739, ATCC8739 | – | MIC90 | > 1000 µg/mL
COc1cc(C=Cc2cc(-c3ccc(N(C)C)cc3)nc(O)n2)ccc1O | microbial growth, disc diffusion | ATCC25922 | 500 µg/mL | inhibition zone | 11 mm
O=C(O)c1ccc(-n2cc(COc3cccc4cccnc34)nn2)cc1 | microbial growth, broth dilution | ATCC25922 | – | IC50 | 108 µg/mL (≈ 313 µM)
N=C(N)c1ccccc1OCc1cccc(COc2ccccc2C(=N)N)c1 | microbial growth | BW25113 | – | MIC | > 200 µg/mL
Cc1ccc(C(C)C)cc1OCc1cn(-c2ccccc2)nn1 | microbial growth, broth dilution | ATCC25922 | – | IC50 | 249 µg/mL (≈ 811 µM)
COc1cc(C=CC(=O)CC(c2ccc(N(C)C)cc2)n2ccnc2)ccc1O (stereo not drawn) | microbial growth, disc diffusion | ATCC25922 | 250 µg/mL | inhibition zone | 8 mm
N=C(N)c1ccc(OCCS(=O)(=O)CCOc2ccc(C(=N)N)cc2)cc1 | microbial growth, broth dilution | BW25113 | – | MIC | > 200 µg/mL
